# Reference: the RNAGym collection of RNA variant scans (doi:10.1126/science.aae0568)
# This sample holds only a part of the variants without activity.
# B1: tRNA (parent)
# chain: GUUCCGUUGGCGUAAUGGUAACGCGUCUCCCUCCUAAGGAGAAGACUGCGGGUUCGAGUCCCGUACGGAACG
# Variants of: B1
# Test: yeast fitness relative to wild type (ratio to wild type); higher = fitter; tRNA-Arg(CCU), competitive growth, 37 C, YPD
# Outline: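 Gene amplicons from the start population and from each of six end populations were read by 100-nucleotide paired-end sequencing. Those end populations came from pooled Saccharomyces cerevisiae strains carrying tRNA-Arg(CCU) gene variants at the native locus, competed in YPD at 37°C for 24 hours. Fitness relative to wild type was worked out from changes in genotype frequencies. Genotypes needed ≥ 100 starting reads, and estimates < 0.5 were set to 0.5.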
row,Variant,yeast fitness
1,GUUGCGUUGGCGUAAUGGUAACGCGUCUCCCUCCUAAGAAGAAGACUGCGGGAUCGAGUCCCGUACGGAACG [C4G G39A U53A],≤ 0.5
2,GUUGCGUUGGCGUAAUAGUAACGCGUCUCCCUCCUAAGGAGAAGACUGCGGGUUCGAGUCCCGUAUGGAACG [C4G G17A C66U],0.596
3,GUUGCGUUGGCGUAAUGAUAACGCGUCUCUCUCCUAAGGAGAAGACUGCGGGUUCGAGUCCCGUACGGAACG [C4G G18A C30U],0.57
4,GUUGCGUUGGCGUAAUGGUAACCCGUCUCCCUCCUAAGGAGAAGACUGCGGGUUCGAGUGCCGUACGGAACG [C4G G23C C60G],≤ 0.5
5,GUUGCGAUGGCGUAAUGGUAAUGCGUCUCCCUCCUAAGGAGAAGACUGCGGGUUCGAGUCCCGUAAGGAACG [C4G U7A C22U C66A],≤ 0.5
6,GUUGCGUUGGCGUAAUGGUAACGCGUCUCCCUCCUAAGGAGAAGACUGCGCGUUCGAGUCCCGUACGGAACG [C4G G51C],0.647
7,GUUGCGUUGGCGUAAUGCUAACGCGUCUCCCUGCUAAGGAAAAGACUGCGGGUUGGAGUCCCGUACGGAACG [C4G G18C C33G G41A C55G],≤ 0.5
8,GUUGCGUUGGCGUAAUAGUAACGCGCCUCCCUCCUAAGGGGAAGACUGCGGGUUCGAGUCCCGUACGGACCG [C4G G17A U26C A40G A70C],0.793
9,GUUGCGUUGGCGUAAUGGUAACGCGUCUCCCUCCUAAGGAGAAGACUGCCGGUUCGAGUCUCGUACGGAACG [C4G G50C C61U],0.52
10,GUUGCGUUGGCGUAAUGGUAACGCGUCUCCCUCCUAAGGAGAAGACUGCGGGUUCGAGUCCCCUACGGAACG [C4G G63C],0.622
11,GUUGCGUUGGCGUAAUGGUAACACGUCUGCCUCCUACGGAGAAGACUGCGGGUUCGAGUCGCGUACGGAACG [C4G G23A C29G A37C C61G],≤ 0.5
12,GUUGCGUUGGCGUAAUGGUAACGCGUCUCCCUCCUAAGGAGAAGACUCCGGGUUCGAGUCCCGUACGGAACG [C4G G48C],0.822
13,GUUGCGUUGGCGUAAUGAUAACGCGUCUCUCUCCUAAGGAGAAGACUGCGGGUUCGAGUGCCGUACGGAACG [C4G G18A C30U C60G],0.515
14,GUUGCGUUGGCGUAAUAGUAACGCGUCUCCCUCCUAAGGAGAAGACUGCGGGUUCGGGUCCCGUACGGAACG [C4G G17A A57G],≤ 0.5
15,GUUGCGUUGGCGUAAUGGUAACGCCUCUCGCUCCUAAGGAGAAGACUGCGGGUUCGAGUCCCGUACGGAACG [C4G G25C C30G],0.622
16,GUUGCGUUGGCGUAAUGGUAACGCGUCUCCCUCCUAAGGAGAAGACUGCAGGUUUGAGUCCCGUACGGAACG [C4G G50A C55U],≤ 0.5
17,GUUGCGUUGGCGUAAUUGUAACACGUCUCCCUCCUAAGGAGAAGACUGCGGGUUAGAGUCACGUACGGAACG [C4G G17U G23A C55A C61A],≤ 0.5
18,GUUGCGUUGGCGUAAUCGUAACGCGUCUCCCUCCUAUGGAGAAGACUGCGGGUUCGAAUCACGUACGGAACG [C4G G17C A37U G58A C61A],≤ 0.5
19,GUUGCGUUGGCGUAAUGGUAACGCGUCUCCCUCCUAAGGAGAAGACUGCGGGUUCGAGUCCCGUACAGAGCG [C4G G67A A70G],0.665

row,Variant,yeast fitness
1,GUUGCGUUGGCGUAAUAGUAACGCGUCUUCCUCCUAAGGAGAAGACUGCGGGUUCGAGUCCCGUAUGGAACG [C4G G17A C29U C66U],≤ 0.5
2,GUUGCGUUGGCGUAAUCGUAACGCGUCUCCCUGCUAAGGAGAAGACUGCGGGUUCGAGUCCCGUACGGAACG [C4G G17C C33G],≤ 0.5
3,GUUGCGUUGGCGUAAUGGUAACGCGUCUCCCUCCUAAGGAGAAGACUGCGGCUUCGCGUCCCCUACGGAACG [C4G G52C A57C G63C],≤ 0.5
4,GUUGCGUUGGCGUAAUAGUAACGCGUCACCGUCCUAAGGAGAAGACUGCGGGUUCGGGUCCUGUACGGAACG [C4G G17A U28A C31G A57G C62U],≤ 0.5
5,GUUGCGUUGGCGUAAUGGUAACGCGUCUCCCUCCUAAAGAGAAGACUGCGGGUUUGAGUCCCGUACGGAACG [C4G G38A C55U],≤ 0.5
6,GUUGCGUUGGCGUAAUGGUAACGCGUCUCCCUCCUAAGGAGAACACUGCGGGUUCGAGUCCCGUACGGAACG [C4G G44C],0.826
7,GUUGCGUUGGCGUAAUGGUAACGCGUCUCCCUCCUAAGGAGAAAACUGCGGGUUCGAGUCCCGUACGGAACG [C4G G44A],0.726
8,GUUGCGUUGGCGUAAUGGUAACGCGUCUCCCUCCUAACGAGAAGACUGCGGGUUCGAGUCCCAUACGCGACG [C4G G38C G63A G68C A69G],≤ 0.5
9,GUUGCGUUGGCGUAAUCGUAAGGCGUCUCCCUCCUAAGGAGAAGACUGCGGGUUCGAGUCCCGUACGGAACG [C4G G17C C22G],≤ 0.5
10,GUUGCGUUGGCGUAAUGCUAACGCGUCUCACUCCUAAGGAGAAGACUGCGGGUUCGAGUCCCGUACGGAACG [C4G G18C C30A],≤ 0.5
11,GUUGCGUUGGCGUAAUGCUAACGCGUCUCCCUCCUAAGGAGAAGAGUGCGGGUUCGAGUCCCGUACGGAACG [C4G G18C C46G],≤ 0.5
12,GUUGCGUUGGCGUAAUGGUAACGCGUCUCCCUCCUAAGGAGAAGACUAUACGUUCGAGUCCCGAACGGACCG [C4G G48A C49U G50A G51C U64A A70C],≤ 0.5
13,GUUGCGUUGGCGUAAUGGUAACGCGUCUCCCUCCUAAGGAGAAGACUGCGGGUUCGAGUCCCGUACAGCACG [C4G G67A A69C],≤ 0.5
14,GUUGCGUUGGCGUAAUGGUAACAAGUCUCCAUCCUGAGGAGAAGACUGCGGGUUCGAGUCCCGUACGGAACG [C4G G23A C24A C31A A36G],≤ 0.5
15,GUUGCGUUGGCGUAAUGGUAACGCGUCUCCCUCCUAAAGAGAAGACUGCGGGUUCGAGUCCCGUAUGGAACG [C4G G38A C66U],≤ 0.5
16,GUUGCGUUGGCGUAAUGGUAACGCGUCUCCCUCCUAAGGAGAAGACUGCCGGUUGGAGUCCGGUACGGAACG [C4G G50C C55G C62G],≤ 0.5
17,GUUGCGUUGGCGUAAUGGUAACGCGUCUCCCUCCUAAGGAGAAGACUGCGGGUUCGAAUCCCGAACGGAACG [C4G G58A U64A],≤ 0.5
18,GUUGCGUUGGCGUAAUGGUAACACGUCUGCCUCCUACGGAGAAGACUGCGGGUUCGAGUCCCGUACGGAACG [C4G G23A C29G A37C],0.651
